Experimental findings from ChEMBL document CHEMBL1212784, “Structure-microbicidal activity relationship of synthetic fragments derived from the antibacterial alpha-helix of human lactoferrin” (2010) are described below.

Holding throughout (type): functional
Experiment [1] relates to Candida albicans. Briefly: Antimicrobial activity against Candida albicans ATCC […] incubation in bactopeptone. The conditions noted are these: ATCC 64549. The essentials: (§1)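 Microplate killing assay in 1% Bactopeptone (pH 7.0). Log-phase organisms (BHI overnight, 2 h subculture, 37°C, washed), final ~2 × 10^5 cells/ml, with twofold peptide dilutions, 37°C humid chamber 2 h (or 20 h where stated). 5 μl drops plated on blood agar overnight; MMC99 = lowest concentration giving ≥99% inoculum reduction; duplicates.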

Experiment [2] deals with Staphylococcus aureus. The experiment is described as follows: Antimicrobial activity against Staphylococcus aureus 1800 (CCUG 1800) incubation in bactopeptone. The essentials: as §1
The nature of experiment [3]: Antimicrobial activity against Escherichia coli O6 K5 incubation in bactopeptone. In outline: as §1
Experiment [4] relates to Staphylococcus aureus. Briefly: Antimicrobial activity against methicillin resistant Staphylococcus aureus MRS3525 incubated in diluted brain heart infusion medium. The essentials:
(§2)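 Log-phase cells (BHI overnight at 37°C with shaking, subcultured 2 h, washed) at about 2 × 10^5 cells/ml final, exposed to twofold peptide dilutions in duplicate or triplicate. Medium: BHIdil (1/100 of 3.4% BHI, pH 6.7–6.9) or 1% Bactopeptone (pH 7.0). 2 h at 37°C, humid. 5-μl drops plated on blood agar overnight for CFU. MMC99 is the lowest concentration giving ≥99% kill.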

Experiment [5] concerns Candida albicans. The experiment is described as follows: Antimicrobial activity against […] Candida albicans ATCC […] incubated in diluted brain heart infusion medium. The conditions noted are these: ATCC 6454. In outline:
as §2

For experiment [6], the system named is Staphylococcus aureus. The experiment is described as follows: Antimicrobial activity against methicillin resistant Staphylococcus aureus MRS3525 incubated in bactopeptone. The essentials: as §2
Experiment [7] is described as follows: Antimicrobial activity against Escherichia coli O6 K5 incubated in diluted brain heart infusion medium. The essentials:
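Microplate assay in diluted BHI (1/100 of 3.4%, pH 6.7 to 6.9), log-phase cells at ~2 × 10^5 cells/ml, twofold peptide dilutions, 2 h at 37°C in humid chamber; drops plated on blood agar, CFU counted; MMC99 = minimum concentration giving ≥99% killing of inoculum; duplicates.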

In brackets after ≈: the same amount, converted by molar mass. Positions of bridges follow the written chain, without caps; N, C: chain ends. Non-standard residues stand in square brackets, D forms with d. Residues, ends and D or L forms follow the SMILES beside them. Nle = CCCC[C@H](N)C(=O)O; Orn = NCCC[C@H](N)C(=O)O

In the case of `CC[C@H](C)[C@H](NC(=O)[C@@H]1CSSC[C@H](NC(=O)[C@H](CCCCN)NC(=O)[C@@H](NC(=O)[C@H](C)NC(=O)[C@H](CCC(=O)O)NC(C)=O)[C@@H](C)O)C(=O)N[C@@H](Cc2ccccc2)C(=O)N[C@@H](C)C(=O)N[C@@H](Cc2c[nH]c3ccccc23)C(=O)N[C@@H](CCC(N)=O)C(=O)N[C@@H](CCCNC(=N)N)C(=O)N[C@@H](CC(N)=O)C(=O)N[C@@H](CCSC)C(=O)N[C@@H](CCCNC(=N)N)C(=O)N[C@@H](CCCCN)C(=O)N[C@@H](C(C)C)C(=O)N[C@@H](CCCNC(=N)N)C(=O)NCC(=O)N2CCC[C@H]2C(=O)N2CCC[C@H]2C(=O)N[C@@H](C(C)C)C(=O)N[C@@H](CO)C(=O)N1)C(=O)N[C@@H](CCCCN)C(=O)N[C@@H](CCCNC(=N)N)C(N)=O` (Ac-EATKCFAWQRNMRKVRGPPVSCIKR-NH2; disulfide 5-22), the values for the MIC99 (against Candida albicans [1]; against Staphylococcus aureus [2]; in experiment [3]) were > 200 µg/mL, 100 µg/mL (≈ 33.3 µM) and > 100 µg/mL, respectively.

Consider `CC[C@H](C)[C@H](NC(=O)[C@@H]1CSSC[C@H](NC(=O)[C@H](CCCCN)NC(=O)[C@@H](NC(=O)[C@H](C)NC(=O)[C@H](CCC(=O)O)NC(C)=O)[C@@H](C)O)C(=O)N[C@@H](Cc2ccccc2)C(=O)N[C@@H](CCC(N)=O)C(=O)N[C@@H](Cc2c[nH]c3ccccc23)C(=O)N[C@@H](CCCCN)C(=O)N[C@@H](CCCNC(=N)N)C(=O)N[C@@H](CC(N)=O)C(=O)N[C@@H](CCSC)C(=O)N[C@@H](CCCNC(=N)N)C(=O)N[C@@H](CCCCN)C(=O)N[C@@H](C(C)C)C(=O)N[C@@H](CCCNC(=N)N)C(=O)NCC(=O)N2CCC[C@H]2C(=O)N2CCC[C@H]2C(=O)N[C@@H](C(C)C)C(=O)N[C@@H](CO)C(=O)N1)C(=O)N[C@@H](CCCCN)C(=O)N[C@@H](CCCNC(=N)N)C(N)=O` (Ac-EATKCFQWKRNMRKVRGPPVSCIKR-NH2; disulfide 5-22), for which the MIC99 against Candida albicans [1] amounted to 50 µg/mL (≈ 16.3 µM); with Staphylococcus aureus [2], 25 µg/mL (≈ 8.17 µM); in experiment [3], 12 µg/mL (≈ 3.92 µM).

Consider `CC[C@H](C)[C@H](NC(=O)[C@@H]1CSSC[C@H](NC(=O)[C@H](CCCCN)NC(=O)[C@@H](NC(=O)[C@H](C)NC(=O)[C@H](CCC(=O)O)NC(C)=O)[C@@H](C)O)C(=O)N[C@@H](Cc2ccccc2)C(=O)N[C@@H](CCC(N)=O)C(=O)N[C@@H](Cc2c[nH]c3ccccc23)C(=O)N[C@@H](CCC(N)=O)C(=O)N[C@@H](CCCNC(=N)N)C(=O)N[C@@H](C)C(=O)N[C@@H](CCSC)C(=O)N[C@@H](CCCNC(=N)N)C(=O)N[C@@H](CCCCN)C(=O)N[C@@H](C(C)C)C(=O)N[C@@H](CCCNC(=N)N)C(=O)NCC(=O)N2CCC[C@H]2C(=O)N2CCC[C@H]2C(=O)N[C@@H](C(C)C)C(=O)N[C@@H](CO)C(=O)N1)C(=O)N[C@@H](CCCCN)C(=O)N[C@@H](CCCNC(=N)N)C(N)=O` (Ac-EATKCFQWQRAMRKVRGPPVSCIKR-NH2; disulfide 5-22), for which the MIC99 worked out at 37 µg/mL (≈ 12.3 µM) against Candida albicans [1], 50 µg/mL (≈ 16.6 µM) against Staphylococcus aureus [2] and 100 µg/mL (≈ 33.2 µM) in experiment [3].

Regarding `CCCC[C@H](NC(=O)[C@H](CCCNC(=N)N)NC(=O)[C@H](CCC(N)=O)NC(=O)[C@H](Cc1c[nH]c2ccccc12)NC(=O)[C@H](CCC(N)=O)NC(=O)[C@H](Cc1ccccc1)NC(=O)[C@@H](N)CS)C(=O)N[C@@H](CCSC)C(=O)N[C@@H](CCCNC(=N)N)C(=O)N[C@@H](CCCCN)C(=O)N[C@H](C(=O)N[C@@H](CCCNC(=N)N)C(=O)O)C(C)C` (H-CFQWQR[Nle]MRKVR-OH), the MIC99 (against Candida albicans [1]; against Staphylococcus aureus [2]; in experiment [3]) was 50 µg/mL (≈ 30.3 µM) throughout.

For the molecule `CSCC[C@H](NC(=O)[C@H](CCCN)NC(=O)[C@H](CCCNC(=N)N)NC(=O)[C@H](CCC(N)=O)NC(=O)[C@H](Cc1c[nH]c2ccccc12)NC(=O)[C@H](CCC(N)=O)NC(=O)[C@H](Cc1ccccc1)NC(=O)[C@@H](N)CS)C(=O)N[C@@H](CCCNC(=N)N)C(=O)N[C@@H](CCCCN)C(=O)N[C@H](C(=O)N[C@@H](CCCNC(=N)N)C(=O)O)C(C)C` (H-CFQWQR[Orn]MRKVR-OH), the MIC99 in the experiment on Candida albicans [1] came to 25 µg/mL (≈ 15.1 µM); against Staphylococcus aureus [2] it was 50 µg/mL (≈ 30.3 µM); in experiment [3], 25 µg/mL (≈ 15.1 µM).

As to `CCCC[C@H](NC(=O)[C@H](Cc1c[nH]c2ccccc12)NC(=O)[C@H](CCC(N)=O)NC(=O)[C@H](Cc1ccccc1)NC(=O)[C@@H](N)CS)C(=O)N[C@@H](CCCNC(=N)N)C(=O)N[C@@H](CC(N)=O)C(=O)N[C@@H](CCSC)C(=O)N[C@@H](CCCNC(=N)N)C(=O)N[C@@H](CCCCN)C(=O)N[C@H](C(=O)N[C@@H](CCCNC(=N)N)C(=O)O)C(C)C` (H-CFQW[Nle]RNMRKVR-OH), the MIC99 was found to be 25 µg/mL (≈ 15.3 µM) against Candida albicans [1], 50 µg/mL (≈ 30.5 µM) against Staphylococcus aureus [2] and 50 µg/mL (≈ 30.5 µM) in experiment [3].

`CSCC[C@H](NC(=O)[C@H](CC(N)=O)NC(=O)[C@H](CCCNC(=N)N)NC(=O)[C@H](CCCN)NC(=O)[C@H](Cc1c[nH]c2ccccc12)NC(=O)[C@H](CCC(N)=O)NC(=O)[C@H](Cc1ccccc1)NC(=O)[C@@H](N)CS)C(=O)N[C@@H](CCCNC(=N)N)C(=O)N[C@@H](CCCCN)C(=O)N[C@H](C(=O)N[C@@H](CCCNC(=N)N)C(=O)O)C(C)C` (H-CFQW[Orn]RNMRKVR-OH): the MIC99 in the experiment with Candida albicans [1] amounted to 25 µg/mL (≈ 15.3 µM); in the experiment on Staphylococcus aureus [2], 50 µg/mL (≈ 30.5 µM); in experiment [3] it was 25 µg/mL (≈ 15.3 µM).

For the molecule H-AFQWQRNMRKVR-OH, the MIC99 in the experiment on Staphylococcus aureus [4] was 14 µg/mL; in the experiment on Candida albicans [1], > 100 µg/mL; in experiment [3], > 100 µg/mL; with Candida albicans [5] it was 12 µg/mL; in the experiment with Staphylococcus aureus [6], > 100 µg/mL; in experiment [7], > 25 µg/mL.

In the case of H-CAQWQRNMRKVR-OH, the figures for the MIC99 (in the experiment on Staphylococcus aureus [4]; with Candida albicans [5]; in experiment [7]) were 7 µg/mL, 12 µg/mL and 12 µg/mL, respectively.

Regarding H-CFALKKAMKKVR-OH, the values for the MIC99 (against Candida albicans [1]; in the experiment with Staphylococcus aureus [2]; in experiment [3]) were 25 µg/mL, 50 µg/mL and 25 µg/mL, respectively.

Consider H-CFAWKRNMRKVR-OH, for which the MIC99 against Candida albicans [1] came out at 25 µg/mL; with Staphylococcus aureus [2] it was 25 µg/mL; in experiment [3], 50 µg/mL.

Take H-CFAWQRNMRKVR-OH: the MIC99 with Staphylococcus aureus [4] amounted to 3.5 µg/mL; in the experiment with Candida albicans [1], 25 µg/mL; in experiment [3], 50 µg/mL; with Candida albicans [5], 6 µg/mL; in the experiment with Staphylococcus aureus [6] it was 100 µg/mL; in experiment [7], 6 µg/mL.

H-CFQAQRNMRKVR-OH: the MIC99 in the experiment with Staphylococcus aureus [4] is 14 µg/mL; in the experiment on Candida albicans [1], > 100 µg/mL; in experiment [3] it was > 100 µg/mL; in the experiment with Candida albicans [5], 12 µg/mL; against Staphylococcus aureus [6] it was > 100 µg/mL; in experiment [7] it was 25 µg/mL.

As to H-CFQWARNMRKVR-OH, the MIC99 worked out at 3.5 µg/mL with Staphylococcus aureus [4]; 50 µg/mL with Candida albicans [1]; 50 µg/mL in experiment [3]; 12 µg/mL in the experiment with Candida albicans [5]; 100 µg/mL with Staphylococcus aureus [6]; 12 µg/mL in experiment [7].

For the molecule H-CFQWKRAMRKVR-OH, the MIC99 (in the experiment on Candida albicans [1]; with Staphylococcus aureus [2]; in experiment [3]) was 12 µg/mL in each case.

With H-CFQWKRNMRKVR-OH, the MIC99 (in the experiment on Candida albicans [1]; with Staphylococcus aureus [2]; in experiment [3]) was 25 µg/mL each time.

As to H-CFQWQANMRKVR-OH, the figures for the MIC99 (against Staphylococcus aureus [4]; in the experiment with Candida albicans [5]; in experiment [7]) were 7 µg/mL, 12 µg/mL and 12 µg/mL, respectively.

Consider H-CFQWQRAMRKVR-OH, for which the MIC99 against Staphylococcus aureus [4] is 3.5 µg/mL; in the experiment with Candida albicans [1], 25 µg/mL; in experiment [3], 25 µg/mL; in the experiment on Candida albicans [5], 6 µg/mL; with Staphylococcus aureus [6] it was 50 µg/mL; in experiment [7] it was 6 µg/mL.

With H-CFQWQRNARKVR-OH, the MIC99 in the experiment with Staphylococcus aureus [4] is 3.5 µg/mL; against Candida albicans [1], 50 µg/mL; in experiment [3], 50 µg/mL; against Candida albicans [5], 25 µg/mL; in the experiment with Staphylococcus aureus [6], > 100 µg/mL; in experiment [7], 12 µg/mL.

Consider H-CFQWQRNMAKVR-OH, for which the MIC99 was 7 µg/mL against Staphylococcus aureus [4]; > 100 µg/mL in the experiment with Candida albicans [1]; > 100 µg/mL in experiment [3]; 25 µg/mL in the experiment on Candida albicans [5]; > 100 µg/mL in the experiment with Staphylococcus aureus [6]; 25 µg/mL in experiment [7].

With H-CFQWQRNMRAVR-OH, the MIC99 was 3.5 µg/mL in the experiment with Staphylococcus aureus [4]; > 100 µg/mL against Candida albicans [1]; 100 µg/mL in experiment [3]; 25 µg/mL with Candida albicans [5]; > 100 µg/mL with Staphylococcus aureus [6]; 12 µg/mL in experiment [7].

On to H-CFQWQRNMRKAR-OH, for which the MIC99 was 3.5 µg/mL against Staphylococcus aureus [4]; 50 µg/mL with Candida albicans [1]; 50 µg/mL in experiment [3]; 25 µg/mL in the experiment on Candida albicans [5]; > 100 µg/mL against Staphylococcus aureus [6]; 12 µg/mL in experiment [7].

Take H-CFQWQRNMRKVA-OH: the MIC99 was 7 µg/mL against Staphylococcus aureus [4]; > 100 µg/mL in the experiment with Candida albicans [1]; > 100 µg/mL in experiment [3]; 25 µg/mL with Candida albicans [5]; > 100 µg/mL in the experiment with Staphylococcus aureus [6]; 12 µg/mL in experiment [7].

A word on the MIC99: it is the lowest concentration that inhibits either 99% of growth or 99% of the strains tested, depending on the study. High values mean weaker potency, low ones greater potency.
